Bioassay records from PubChem BioAssay.
An excerpt weighted towards active compounds, which were near 2.6% of everything screened.
SENP8 block-1: human SENP8 protease inhibitors, primary screen, biochemical, fluorescence, Nedd8 protein substrate, uHTS; Sentrin-specific protease 8 (Homo sapiens), Q96LD8; 360,000 tested, 0.64% active; inhibition, % at 20 µM; AID 602440, 2012; recombinant SENP8; in the data active means inhibition mostly above about 40%, no sharp cut-off; inactive means mostly below about 27%
Target sequence (Q96LD8 whole entry, looked up): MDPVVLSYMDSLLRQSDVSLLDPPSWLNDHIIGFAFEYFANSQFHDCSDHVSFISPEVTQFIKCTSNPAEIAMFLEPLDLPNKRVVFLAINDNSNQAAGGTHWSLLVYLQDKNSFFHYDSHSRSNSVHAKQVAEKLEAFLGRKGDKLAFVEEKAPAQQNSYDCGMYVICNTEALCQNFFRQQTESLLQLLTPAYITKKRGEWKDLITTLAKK
SENP1 FRET inh: human SENP1 catalytic domain inhibitors, primary screen, biochemical, FRET, uHTS. inhibition, % at 10 µM. Sentrin-specific protease 1 (Homo sapiens), Q9P0U3. 360,000 tested, 0.21% active. recombinant SENP1 catalytic domain, CyPet-SUMO1-YPet FRET cleavage;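 active means inhibition at least 30% at 10 µM, raw YFP signal under a set limit, fluorescence ratio 0.5 to 1.5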
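material = recombinant human SENP1 catalytic domain, His6-tagged | quantity = 20 pM enzyme | reagent = 25 nM SUMO1 FRET substrate | compound dosing = 10 µM single point, 0.5% DMSO | timing = 50 min enzyme reaction, room temperature, light-protected | detection = FRET, CFP and YFP emission | control set = no-enzyme low, enzyme-DMSO high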
SENP7 inh: SENP7 protease inhibitors, primary screen, biochemical, luminescence, uHTS; Sentrin-specific protease 7 (Homo sapiens), Q9BQF6; recombinant SENP7, Z-RLRGG-aminoluciferin luminescence, 40 min; inhibition, % at 5 µM; 330,000 tested, 1.5% active; AID 434973, 2010;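 active means inhibition above about 50% at the single test dose, limit read from the data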
Target sequence (Q9BQF6 706-1050 limits assumed): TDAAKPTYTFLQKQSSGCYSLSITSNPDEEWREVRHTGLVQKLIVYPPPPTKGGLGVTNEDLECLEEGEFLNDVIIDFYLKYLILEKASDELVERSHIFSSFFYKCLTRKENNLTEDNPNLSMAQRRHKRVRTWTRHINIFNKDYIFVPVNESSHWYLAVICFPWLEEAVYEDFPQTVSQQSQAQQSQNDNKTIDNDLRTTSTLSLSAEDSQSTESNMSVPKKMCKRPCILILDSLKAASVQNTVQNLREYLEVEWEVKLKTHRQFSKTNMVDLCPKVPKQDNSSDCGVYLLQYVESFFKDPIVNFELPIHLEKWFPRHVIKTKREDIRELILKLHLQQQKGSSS
Platelet DG rel: inhibitors of platelet dense granule secretion, primary screen, cell-based, MLPCN, human platelets; 300,000 tested, 0.22% active; human platelet-rich plasma, SFLLRN dense granule ATP release, luminescence; inhibition, %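 (compounds screened at 7.5 µM in platelet-rich plasma)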;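 active means mean replicate score, as percent of positive control, at or above 50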
SENP8 block-2: SENP8 protease inhibitors, primary screen, biochemical, luminescence; Sentrin-specific protease 8 (Homo sapiens), Q96LD8; purified SENP8, Z-RLRGG-aminoluciferin cleavage; inhibition, % at 10 µM; 330,000 tested, 1.2% active; AID 2540, 2010; in the data active means inhibition above about 50%
SENP6 inh: SENP6 protease inhibitors, primary screen, biochemical, luminescence, uHTS | AID 2599, 2010 | 330,000 tested, 1.8% active | Sentrin-specific protease 6 (Homo sapiens), Q9GZR1 | inhibition, % at 10 µM | Recombinant SENP6 catalytic domain, aminoluciferin luminescence;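 active means inhibition above about 50% at the single tested dose, limit read from the data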
A number is an active result; n = inactive; x = no result given.

SMILES	SENP8 block-1	SENP1 FRET inh	SENP7 inh	Platelet DG rel	SENP8 block-2	SENP6 inh
Cc1cc2ccccn2c1C(=O)c1ccc(N/N=C/c2ccc(C(=O)O)cc2)c([N+](=O)[O-])c1	66.5	n	x	x	x	x
Cc1nc(NCCOc2ccccc2)sc1C(=O)Nc1ccccc1	n	n	84.0	n	62.6	75.9
C[C@H]1CN([C@@H](C)CO)C(=O)CCCn2nncc2CO[C@H]1CN(C)S(=O)(=O)c1ccc(Oc2ccccc2)nc1	n	n	x	x	x	x
CC1CC(C)CN(C(=O)Nc2ccccc2F)C1 (stereo unspecified)	n	n	n	n	n	n
Nc1nonc1-n1nnc(C(=O)N/N=C/c2ccccc2Cl)c1COc1ccc(F)cc1	n	n	n	n	n	n
CC(=O)NC1=C(NC2CCS(=O)(=O)C2)C(=O)c2ccccc2C1=O (stereo unspecified)	46	n	n	n	n	n
COC(=O)CSc1ncccc1-c1nc2ccccc2[nH]1	n	n	n	n	n	n
Cn1cc(CN(CCO)Cc2cccs2)c(-c2cccc(Cl)c2)n1	n	n	n	57.5	n	n
CC1(OC(=O)c2cccs2)C(=O)C=C2C=C3CCCN3C=C2C1=O (stereo unspecified)	59	n	n	n	n	n
O=C(c1ccc(S(=O)(=O)Nc2ccccc2F)cc1)N1CCN(c2ccccc2O)CC1	n	n	n	n	n	n
CC1(c2nc3ccccc3[nH]2)CCC(=O)N1C1CC1 (stereo unspecified)	n	n	x	x	x	x
COC(=O)C1=NN(C(=O)c2cccc(Br)c2)C(O)(c2ccc(Cl)cc2)C1 (stereo unspecified)	n	65	n	n	n	n
c1ccc2c(c1)COc1c3ncccc3nn1-2	n	n	x	x	x	x
COc1ccc(NC(=O)c2cc(-c3ccccc3Cl)no2)cc1	n	n	n	n	n	n
COc1cc(OC)c(C2CC(=O)N3CN(C)CSC3=C2C#N)cc1OC (stereo unspecified)	79	n	n	n	n	n
O=C(OCc1ccccc1)N1Cc2ccnnc2CC1c1ccccc1Br (stereo unspecified)	n	n	x	x	x	x
O=C(O)c1ccc(-c2nc(-c3ccc(Cl)cc3)cs2)cc1	n	n	x	n	x	x
Cc1cc(S(=O)(=O)NCC(c2ccc3c(c2)OCO3)N2CCOCC2)ccc1F (stereo unspecified)	n	n	n	n	n	n
O=C(O)c1ccc(N=N/C(=N\Nc2ccc(C(=O)O)cc2)c2ccccc2)cc1	45	n	n	n	n	n
COc1ccc(C(=O)C2CCCN(C(=O)c3cccc(N(C)C)c3)C2)cc1OC (stereo unspecified)	n	n	n	n	n	n
COc1ccc(CCNC(=O)CCOc2ccc(C(C)(C)C)cc2)cc1OC	n	n	n	n	n	n
CC1CC(=O)NN=C1c1ccc(N(C)C)c([N+](=O)[O-])c1 (stereo unspecified)	n	n	n	82	n	n
Cc1ccc(NC(=S)NNC(=O)Nc2ccccc2)cc1	n	n	n	n	n	52
O=c1c2ccccc2sc2c(CO)ccc(NCCN3CCCCC3)c12	41	n	x	x	x	x
O=C(Cc1ccccc1F)Nc1cccc2cccnc12	n	n	n	n	n	n
SMILES	SENP8 block-1	SENP1 FRET inh	SENP7 inh	Platelet DG rel	SENP8 block-2	SENP6 inh
CC(=O)n1c2ccccc2c2nc(NC(C)C)sc21	n	n	n	n	n	n
CS(=O)(=O)N1N=C(c2ccc(Cl)cc2)CC1c1cccs1 (stereo unspecified)	n	n	n	n	n	51.1
COC(CNC(=O)c1ccc2c3c(onc13)-c1ccccc1C2=O)OC	101.7	n	n	n	n	n
S=C1Cc2ccccc2N1	44.6	n	x	n	x	x
CCOC(=O)/C(N=Nc1ccc(F)cc1)=C(/O)c1ccc([N+](=O)[O-])cc1	42.6	n	n	n	n	n
CCc1cc(=O)oc2cc(C)cc(OC(C)C(=O)NCCCn3ccnc3)c12 (stereo unspecified)	n	n	n	n	n	n
Cn1ncc(Cl)c1C(=O)Nc1nc2ccc(Cl)cc2s1	n	n	98	n	n	98
Cc1[nH]n(-c2ccc([N+](=O)[O-])cc2)c(=O)c1C=NCCN1CCN(C(=O)c2ccc(F)cc2)CC1	n	n	90	n	67	91
O=C1C(Nc2ccc(O)cc2)=C/C(=N/S(=O)(=O)c2cccs2)c2ccccc21	82.6	n	x	n	x	x
CN1C(=O)/C(=C/c2cn(CC(=O)N3CCCCC3)c3ccccc23)c2ccccc21	x	x	n	54	n	n
O=c1cc2c(=O)oc3cc(O)c(O)oc3c2c(O)c1O	n	30	x	n	x	x
Cc1ccc(O)c(N=CC2=C(O)c3ccccc3C2=O)c1	83.6	41.5	n	n	n	n
CCOC(=O)C1CCN(C(=O)Cn2nc(C)n3c(cc4cc(F)ccc43)c2=O)CC1	n	n	n	50	n	n
CCS(=O)(=O)C1=NN2C(=N)/C(=C\c3ccc(OC(=O)c4ccco4)c(OC)c3)C(=O)N=C2S1	n	n	n	n	53.2	n
Brc1csc(/C=N/Nc2nc3ccccc3s2)c1	n	n	76	n	57	n
CN1CCSc2ccc(C(=O)NCc3ccccc3F)cc21	n	n	n	73	n	n
CN(Cc1cn(C)nc1-c1cccc(Cl)c1)Cc1nccn1C	n	n	n	n	n	n
O=C(Nc1cccc(Cl)c1)Nc1cccc(C(=O)O)c1	n	n	93	n	87	96
O=C(Nc1nccs1)c1sc2cc(Cl)ccc2c1Cl	n	n	n	n	n	n
OC[C@@H]1CN(Cc2ccc(-c3ccccc3)cc2)C[C@H](n2cnc3c(NCc4ccc(F)cc4)ncnc32)O1	n	n	x	x	x	x
N#CC1=C(N)Oc2c(oc(CO)cc2=O)C1c1ccsc1 (stereo unspecified)	n	n	n	n	n	n
CSc1cc(-c2ccco2)oc1C(=O)c1ccco1	n	n	n	n	n	n
Cc1cccn2cc(-c3ccc(S(=O)(=O)N4CCCCC4)cc3)nc12	n	n	n	n	n	n
O=C(NCC1CCCO1)c1ccc(-c2ccccc2Cl)o1 (stereo unspecified)	n	n	n	n	n	n
O=C(N/N=C/c1ccc(O)c(O)c1O)/C(=C/c1ccc([N+](=O)[O-])cc1)NC(=O)c1ccccc1	72	n	n	n	n	n
CC(=O)N1CCc2c(sc(NC(=O)c3ccc([N+](=O)[O-])o3)c2C(N)=O)C1	n	n	x	x	x	x
Cc1[nH]c(=S)c(C#N)c(C)c1CCC#N	n	n	n	76	n	n
